Experimental data taken from ChEMBL document CHEMBL1142174, “Pyrazinoic acid and its n-propyl ester inhibit fatty acid synthase type I in replicating tubercle bacilli” (2007).

Columns and labels:
[1] = test system: Mycobacterium tuberculosis variant bovis BCG; experiment: Inhibition of fatty acid synthase 1 in Mycobacterium bovis BCG assessed as incorporation of [1-14C]acetate in C16 biosynthesis at 1500 ug/ml at pH 6.0
Method in brief: (§1)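 M. bovis BCG was exposed to drug in medium at pH 6 or 6.8, then labelled with [1-14C]acetate. Extracted fatty acids were analysed by HPLC for 14C-labelled C16.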

[2] = test system: Mycobacterium tuberculosis variant bovis BCG; experiment: Inhibition of fatty acid synthase 1 in Mycobacterium bovis BCG assessed as incorporation of [1-14C]acetate in C16 biosynthesis at 1500 ug/ml at pH 6.8; method in brief: as §1

SMILES: O=C(O)c1cnccn1 [PYRAZINOIC ACID]
- inhibition [1]: 97%
- inhibition [2]: 30%
